Measured values from ChEMBL document CHEMBL1134286, “Novel erythromycin derivatives with aryl groups tethered to the C-6 position are potent protein synthesis inhibitors and active against multidrug-resistant respiratory pathogens” (J Med Chem, 2001).
In brackets after ≈: the same amount, converted by molar mass.

Experiments:
[1] = Minimum inhibitory concentration against Streptococcus pyogenes PIU2548 efflux; assay type: functional
Procedure, shortened: (§1)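 MICs were determined by agar dilution following National Committee for Clinical Laboratory Standards recommendations. Values are in µg/mL.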

Staphylococcus aureus [2] = test: Minimum inhibitory concentration against Staphylococcus aureus A 5177 MLSB-i; assay type: functional; procedure, shortened: as §1
Staphylococcus aureus [3] = test: Minimum inhibitory concentration against Staphylococcus aureus A 5278 MLSB-c; assay type: functional; procedure, shortened: as §1
[4] = Minimum inhibitory concentration against Streptococcus pyogenes 930MLSB; assay type: functional; procedure, shortened: as §1
Mus musculus [5] = organism: Mus musculus; test: Mouse protection tests for effective dose against Staphylococcus aureus 10649 ((erythromycin susceptible strain)) infected mice; assay type: functional
Staphylococcus aureus [6] = test: Minimum inhibitory concentration against Staphylococcus aureus 10649 (erythromycin susceptible strain); assay type: functional; procedure, shortened: as §1
[7] = Minimum inhibitory concentration against Streptococcus pneumoniae 5737 MLSB; assay type: functional; procedure, shortened: as §1
Streptococcus pneumoniae [8] = test: Minimum inhibitory concentration against Streptococcus pneumoniae ATCC 6303 Ery-S; assay type: functional; procedure, shortened: as §1
Streptococcus pneumoniae [9] = test: Minimum inhibitory concentration against Streptococcus pneumoniae 5649 efflux; assay type: functional; procedure, shortened: as §1
Staphylococcus aureus [10] = test: Minimum inhibitory concentration against Staphylococcus aureus ATCC 6538PEry-S; assay type: functional; details: ATCC 6538P; procedure, shortened: as §1
Mus musculus [11] = organism: Mus musculus; test: Mouse protection tests for effective dose against Streptococcus pneumoniae 6303 ((erythromycin susceptible strain)) infected mice; assay type: functional
[12] = Minimum inhibitory concentration against Streptococcus pyogenes EES 61 Ery-S; assay type: functional; procedure, shortened: as §1
Streptococcus pneumoniae [13] = test: Minimum inhibitory concentration against Streptococcus pneumoniae 6303 (erythromycin susceptible strain); assay type: functional; procedure, shortened: as §1
[14] = Minimum inhibitory concentration against Haemophilus influenzae DILL Amp-R; assay type: functional; procedure, shortened: as §1
Streptococcus pneumoniae [15] = test: Cell free inhibiting activity against MLSB-resistant strain Streptococcus pneumoniae 1813 (methylated ribosomes for transcription/translation assay)
Streptococcus pneumoniae [16] = test: Cell free inhibiting activity against erythromycin-susceptible strain Streptococcus pneumoniae 5635 (Wild type ribosomes for transcription/translation assay); assay type: functional
Procedure, shortened: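 Cell-free coupled transcription/translation assay using bacterial ribosome S-30 extracts. Wild-type ribosomes were isolated from the erythromycin-susceptible strain S. pneumoniae 5635. Inhibition is reported as IC50 (µM).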

Streptococcus pneumoniae [17] = test: Cell free inhibiting activity against erythromycin-susceptible strain Streptococcus pneumoniae 5635 (Wild type ribosomes for transcription/translation assay)

Compound | MIC [1] | MIC (Staphylococcus aureus [2]) | MIC (Staphylococcus aureus [3]) | MIC [4] | MIC (Staphylococcus aureus [6]) | MIC [7] | MIC (Streptococcus pneumoniae [8]) | MIC (Streptococcus pneumoniae [9]) | MIC (Staphylococcus aureus [10]) | MIC [12] | MIC (Streptococcus pneumoniae [13]) | MIC [14] | IC50 (Streptococcus pneumoniae [15]) | IC50 (Streptococcus pneumoniae [16]) | IC50 (Streptococcus pneumoniae [17]) | ED50 (Mus musculus [5]) | ED50 (Mus musculus [11])
CC[C@H]1OC(=O)[C@H](C)C(=O)[C@H](C)[C@@H](O[C@@H]2O[C@H](C)C[C@H](N(C)C)[C@H]2O)[C@](C)(OC/C=C/c2cnc3ccccc3c2)C[C@@H](C)C2=NCCN3C(=O)O[C@@]1(C)[C@H]3[C@H]2C | 2 µg/mL (≈ 2.53 µM) | 0.05 µg/mL (≈ 0.0632 µM) | > 100 µg/mL | 16 µg/mL (≈ 20.2 µM) | 0.05 µg/mL (≈ 0.0632 µM) | 128 µg/mL (≈ 162 µM) | 0.06 µg/mL (≈ 0.0759 µM) | 1 µg/mL (≈ 1.26 µM) | 0.05 µg/mL (≈ 0.0632 µM) | 0.06 µg/mL (≈ 0.0759 µM) | 0.06 µg/mL (≈ 0.0759 µM) | 4 µg/mL (≈ 5.06 µM) |  |  |  | 60.4 mg/kg | 23.5 mg/kg
C=CCO[C@]1(C)C[C@@H](C)C(=O)[C@H](C)[C@H]2NC(=O)O[C@]2(C)[C@@H](CC)OC(=O)[C@H](C)C(=O)[C@H](C)[C@H]1O[C@@H]1O[C@H](C)C[C@H](N(C)C)[C@H]1O | 1 µg/mL (≈ 1.57 µM) | 1.56 µg/mL (≈ 2.44 µM) | > 100 µg/mL | > 64 µg/mL |  | > 64 µg/mL | 0.5 µg/mL (≈ 0.783 µM) | 0.25 µg/mL (≈ 0.391 µM) | 0.78 µg/mL (≈ 1.22 µM) | 0.25 µg/mL (≈ 0.391 µM) |  | 64 µg/mL (≈ 100 µM) | > 500000 nM | 350 nM |  |  | 
CC[C@H]1OC(=O)[C@H](C)C(=O)[C@H](C)[C@@H](O[C@@H]2O[C@H](C)C[C@H](N(C)C)[C@H]2O)[C@](C)(OC/C=C/c2cnc3ccncc3c2)C[C@@H](C)C(=O)[C@H](C)[C@H]2NC(=O)O[C@@]21C | 0.5 µg/mL (≈ 0.652 µM) | 0.05 µg/mL (≈ 0.0652 µM) | > 100 µg/mL | 4 µg/mL (≈ 5.22 µM) | 0.05 µg/mL (≈ 0.0652 µM) | 0.25 µg/mL (≈ 0.326 µM) | 0.008 µg/mL (≈ 0.0104 µM) | 0.5 µg/mL (≈ 0.652 µM) | 0.05 µg/mL (≈ 0.0652 µM) | 0.015 µg/mL (≈ 0.0196 µM) | 0.008 µg/mL (≈ 0.0104 µM) | 2 µg/mL (≈ 2.61 µM) |  |  |  | 12.5 mg/kg | > 50 mg/kg
CC[C@H]1OC(=O)[C@H](C)C(=O)[C@H](C)[C@@H](O[C@@H]2O[C@H](C)C[C@H](N(C)C)[C@H]2O)[C@](C)(OC/C=C/c2cnc3cccnc3c2)C[C@@H](C)C(=O)[C@H](C)[C@H]2NC(=O)O[C@@]21C | 0.5 µg/mL (≈ 0.652 µM) | 0.05 µg/mL (≈ 0.0652 µM) | > 100 µg/mL | 2 µg/mL (≈ 2.61 µM) | 0.05 µg/mL (≈ 0.0652 µM) | 0.25 µg/mL (≈ 0.326 µM) | 0.015 µg/mL (≈ 0.0196 µM) | 1 µg/mL (≈ 1.3 µM) | 0.05 µg/mL (≈ 0.0652 µM) | 0.03 µg/mL (≈ 0.0391 µM) | 0.015 µg/mL (≈ 0.0196 µM) | 2 µg/mL (≈ 2.61 µM) | 25000 nM |  | 100 nM | 12.5 mg/kg | 17.3 mg/kg

Continued, in another order:

MIC [1] | MIC (Staphylococcus aureus [2]) | MIC (Staphylococcus aureus [3]) | MIC [4] | MIC (Staphylococcus aureus [6]) | MIC [7] | MIC (Streptococcus pneumoniae [8]) | MIC (Streptococcus pneumoniae [9]) | MIC (Staphylococcus aureus [10]) | MIC [12] | MIC (Streptococcus pneumoniae [13]) | MIC [14] | IC50 (Streptococcus pneumoniae [15]) | IC50 (Streptococcus pneumoniae [16]) | IC50 (Streptococcus pneumoniae [17]) | Compound | ED50 (Mus musculus [5]) | ED50 (Mus musculus [11])
0.25 µg/mL (≈ 0.326 µM) | 0.1 µg/mL (≈ 0.13 µM) | > 100 µg/mL | 4 µg/mL (≈ 5.21 µM) | 0.1 µg/mL (≈ 0.13 µM) | 8 µg/mL (≈ 10.4 µM) | 0.015 µg/mL (≈ 0.0195 µM) | 0.25 µg/mL (≈ 0.326 µM) | 0.1 µg/mL (≈ 0.13 µM) | 0.004 µg/mL (≈ 0.00521 µM) | 0.015 µg/mL (≈ 0.0195 µM) | 2 µg/mL (≈ 2.6 µM) |  |  |  | CC[C@H]1OC(=O)[C@H](C)C(=O)[C@H](C)[C@@H](O[C@@H]2O[C@H](C)C[C@H](N(C)C)[C@H]2O)[C@](C)(OCCCc2cnc3ccccc3c2)C[C@@H](C)C(=O)[C@H](C)[C@H]2NC(=O)O[C@@]21C | 27.1 mg/kg | 33 mg/kg
0.5 µg/mL (≈ 0.652 µM) | 0.05 µg/mL (≈ 0.0652 µM) | > 100 µg/mL | 4 µg/mL (≈ 5.22 µM) |  | 1 µg/mL (≈ 1.3 µM) | 0.015 µg/mL (≈ 0.0196 µM) | 0.5 µg/mL (≈ 0.652 µM) | 0.05 µg/mL (≈ 0.0652 µM) | 0.03 µg/mL (≈ 0.0391 µM) |  | 2 µg/mL (≈ 2.61 µM) |  |  |  | CC[C@H]1OC(=O)[C@H](C)C(=O)[C@H](C)[C@@H](O[C@@H]2O[C@H](C)C[C@H](N(C)C)[C@H]2O)[C@](C)(OC/C=C/c2ccc3nnccc3c2)C[C@@H](C)C(=O)[C@H](C)[C@H]2NC(=O)O[C@@]21C |  | 
0.5 µg/mL (≈ 0.652 µM) | 0.2 µg/mL (≈ 0.261 µM) | > 100 µg/mL | 2 µg/mL (≈ 2.61 µM) | 0.2 µg/mL (≈ 0.261 µM) | 0.5 µg/mL (≈ 0.652 µM) | 0.03 µg/mL (≈ 0.0391 µM) | 0.25 µg/mL (≈ 0.326 µM) | 0.2 µg/mL (≈ 0.261 µM) | 0.03 µg/mL (≈ 0.0391 µM) | 0.03 µg/mL (≈ 0.0391 µM) | 4 µg/mL (≈ 5.22 µM) |  |  |  | CC[C@H]1OC(=O)[C@H](C)C(=O)[C@H](C)[C@@H](O[C@@H]2O[C@H](C)C[C@H](N(C)C)[C@H]2O)[C@](C)(OC/C=C/c2ccc3ncncc3c2)C[C@@H](C)C(=O)[C@H](C)[C@H]2NC(=O)O[C@@]21C | 9.2 mg/kg | 40.3 mg/kg
0.25 µg/mL (≈ 0.326 µM) | 0.1 µg/mL (≈ 0.131 µM) | > 100 µg/mL | > 128 µg/mL |  | 2 µg/mL (≈ 2.61 µM) | 0.03 µg/mL (≈ 0.0392 µM) | 0.25 µg/mL (≈ 0.326 µM) | 0.1 µg/mL (≈ 0.131 µM) | 0.03 µg/mL (≈ 0.0392 µM) |  | 8 µg/mL (≈ 10.4 µM) |  |  |  | CC[C@H]1OC(=O)[C@H](C)C(=O)[C@H](C)[C@@H](O[C@@H]2O[C@H](C)C[C@H](N(C)C)[C@H]2O)[C@](C)(OC/C=C/c2cccc3ncccc23)C[C@@H](C)C(=O)[C@H](C)[C@H]2NC(=O)O[C@@]21C |  | 
